# Data as given in ChEMBL document CHEMBL3992547, “Antimicrobial activity of rhodanine-3-acetic acid derivatives” (Bioorg Med Chem, 2017).
# Activity calls are given as the source filed them. No cut-off for these calls is given here.
# Experiments:
# [1] = tested on: Candida albicans; test: Antifungal activity against Candida albicans ATCC 44859 after 24 hrs by microdilution broth assay; type: functional; conditions: ATCC 44859, 24 h
# Outline: (§1)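 Broth microdilution per CLSI M27-A3 and M38-A2 in RPMI 1640 with glutamine, buffered to pH 7.0 with MOPS. Compounds are diluted in DMSO. Final inoculum is 5 × 10³ CFU/mL for yeasts and 0.5–5 × 10⁴ CFU/mL for moulds. Plates are incubated in the dark at 35 °C in humid air and read visually and/or at 540 nm after 24 and 48 h. MIC is ≥80% growth reduction (IC₈₀) for yeasts and ≥50% (IC₅₀) for filamentous fungi.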
# [2] = tested on: Candida albicans; test: Antifungal activity against Candida albicans ATCC 44859 after 48 hrs by microdilution broth assay; type: functional; conditions: ATCC 44859, 48 h; outline: as §1
# [3] = tested on: Candida tropicalis; test: Antifungal activity against Candida tropicalis 156 after 24 hrs by microdilution broth assay; type: functional; conditions: Candida tropicalis, 156, 24 h; outline: as §1
# [4] = tested on: Candida tropicalis; test: Antifungal activity against Candida tropicalis 156 after 48 hrs by microdilution broth assay; type: functional; conditions: Candida tropicalis, 156, 48 h; outline: as §1
# [5] = tested on: Nakaseomyces glabratus; test: Antifungal activity against Candida glabrata 20/I after 24 hrs by microdilution broth assay; type: functional; outline: as §1
# [6] = tested on: Nakaseomyces glabratus; test: Antifungal activity against Candida glabrata 20/I after 48 hrs by microdilution broth assay; type: functional; outline: as §1
# [7] = tested on: Trichosporon asahii; test: Antifungal activity against Trichosporon asahii 1188 after 24 hrs by microdilution broth assay; type: functional; conditions: Trichosporon asahii, 1188, 24 h; outline: as §1
# [8] = tested on: Trichosporon asahii; test: Antifungal activity against Trichosporon asahii 1188 after 48 hrs by microdilution broth assay; type: functional; conditions: Trichosporon asahii, 1188, 48 h; outline: as §1
# [9] = tested on: Aspergillus fumigatus; test: Antifungal activity against Aspergillus fumigatus 231 after 24 hrs by microdilution broth assay; type: functional; conditions: Aspergillus fumigatus, 231, 24 h; outline: as §1
# [10] = tested on: Aspergillus fumigatus; test: Antifungal activity against Aspergillus fumigatus 231 after 48 hrs by microdilution broth assay; type: functional; conditions: Aspergillus fumigatus, 231, 48 h; outline: as §1
# [11] = tested on: Trichophyton mentagrophytes; test: Antifungal activity against Trichophyton mentagrophytes 445 after 72 hrs by microdilution broth assay; type: functional; conditions: Trichophyton mentagrophytes, 445, 72 h
# Outline: (§2)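 Broth microdilution per CLSI M38-A2 in RPMI 1640 with glutamine, buffered to pH 7.0 with MOPS, with DMSO as diluent. Final inoculum is 0.5–5 × 10⁴ CFU/mL. Plates are incubated in the dark at 35 °C in humid air and read visually and/or at 540 nm after 72 and 120 h. MIC is at least 50% growth reduction versus control.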
# [12] = tested on: Trichophyton mentagrophytes; test: Antifungal activity against Trichophyton mentagrophytes 445 after 120 hrs by microdilution broth assay; type: functional; conditions: Trichophyton mentagrophytes, 445, 120 h; outline: as §2
# [13] = tested on: Mycobacterium tuberculosis; test: Antimycobacterial activity against Mycobacterium tuberculosis H37Rv 331/88 measured after 14 days by micromethod; type: functional; conditions: H37Rv 331/88, 336 h
# [14] = tested on: Mycobacterium tuberculosis; test: Antimycobacterial activity against Mycobacterium tuberculosis H37Rv 331/88 measured after 21 days by micromethod; type: functional; conditions: H37Rv 331/88, 504 h
# [15] = tested on: Mycobacterium avium; test: Antimycobacterial activity against Mycobacterium avium 330/88 measured after 14 days by micromethod; type: functional; conditions: 330/88, 336 h
# [16] = tested on: Mycobacterium avium; test: Antimycobacterial activity against Mycobacterium avium 330/88 measured after 21 days by micromethod; type: functional; conditions: 330/88, 504 h
# [17] = tested on: Mycobacterium kansasii; test: Antimycobacterial activity against Mycobacterium kansasii isolate 235/80 after 7 days by micromethod; type: functional; conditions: isolate 235/80, 168 h
# [18] = tested on: Mycobacterium kansasii; test: Antimycobacterial activity against Mycobacterium kansasii isolate 235/80 after 14 days by micromethod; type: functional; conditions: isolate 235/80, 336 h
# [19] = tested on: Mycobacterium kansasii; test: Antimycobacterial activity against Mycobacterium kansasii isolate 235/80 after 21 days by micromethod; type: functional; conditions: isolate 235/80, 504 h
# [20] = tested on: Mycobacterium kansasii; test: Antimycobacterial activity against Mycobacterium kansasii isolate 6509/96 after 7 days by micromethod; type: functional; conditions: isolate 6509/96, 168 h
# [21] = tested on: Mycobacterium kansasii; test: Antimycobacterial activity against Mycobacterium kansasii isolate 6509/96 after 14 days by micromethod; type: functional; conditions: isolate 6509/96, 336 h
# [22] = tested on: Mycobacterium kansasii; test: Antimycobacterial activity against Mycobacterium kansasii isolate 6509/96 after 21 days by micromethod; type: functional; conditions: isolate 6509/96, 504 h
# [23] = Solubility of the compound in Sula's semisynthetic medium up to 1 mM; type: physicochemical
# [24] = tested on: Klebsiella pneumoniae; test: Antibacterial activity against Klebsiella pneumoniae D 11750/08 up to 500 uM incubated for 24 to 48 hrs under dark condition by microdilution broth assay; type: functional
# Outline: (§3)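 Broth microdilution per M07-A07, modified, in Mueller-Hinton broth adjusted to pH 7.4 (±0.2). Inoculum is prepared in sterile water to McFarland 0.5 (1.5 × 10⁸ CFU/mL). Plates are incubated in the dark at 35 °C in humid air. MIC is read after 24 and 48 h as at least 95% growth reduction versus control (IC₉₅).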
# [25] = tested on: Klebsiella pneumoniae; test: Antibacterial activity against ESBL positive Klebsiella pneumoniae J 14368/08 up to 500 uM incubated for 24 to 48 hrs under dark condition by microdilution broth assay; type: functional; outline: as §3
# [26] = tested on: Pseudomonas aeruginosa; test: Antibacterial activity against Pseudomonas aeruginosa CCM 1961 up to 500 uM incubated for 24 to 48 hrs under dark condition by microdilution broth assay; type: functional; outline: as §3
# [27] = tested on: Pichia kudriavzevii; test: Antifungal activity against Candida krusei E28 after 24 to 48 hrs hrs by microdilution broth assay; type: functional; outline: as §1
# [28] = tested on: Lichtheimia corymbifera; test: Antifungal activity against Absidia corymbifera 272 after 24 to 48 hrs hrs by microdilution broth assay; type: functional; outline: as §1
SMILES,MIC80 [1] [µM],MIC80 [2] [µM],MIC80 [3] [µM],MIC80 [4] [µM],MIC80 [5] [µM],MIC80 [6] [µM],MIC80 [7] [µM],MIC80 [8] [µM],MIC50 [9] [µM],MIC50 [10] [µM],MIC50 [11] [µM],MIC50 [12] [µM],further results
OC(Cn1cncn1)(Cn1cncn1)c1ccc(F)cc1F [FLUCONAZOLE],0.24,0.24,> 500,> 500,62.5,500,250,500,> 500,> 500,7.81,125,–
O=C(O)CN1C(=O)/C(=C/c2ccccn2)SC1=S,≥ 0.98,≥ 0.98,≥ 0.98,≥ 0.98,≥ 0.98,≥ 0.98,≥ 0.98,≥ 0.98,≥ 0.98,≥ 0.98,≥ 0.98,≥ 0.98,MIC [13]: 250 µM; MIC [14]: 500 µM; MIC [15]: 1000 µM; MIC [16]: 1000 µM; MIC [17]: 500 µM; MIC [18]: 1000 µM; MIC [19]: 1000 µM; MIC [20]: 500 µM; MIC [21]: 500 µM; MIC [22]: 1000 µM; solubility [23]: Soluble; Activity [24]: inactive; Activity [25]: inactive; Activity [26]: inactive; Activity [27]: inactive; Activity [28]: inactive
